# Measured values taken from ChEMBL document CHEMBL2086286, “Synthesis, antitumor, cytotoxic and antioxidant evaluation of some new pyrazolotriazines attached to antipyrine moiety” (Eur J Med Chem, 2012).
# Where “and” joins values, the source holds several entries; their conditions need not be identical. Equal entries are not always repeated. Calls of active or inactive are those of the source. The calls are words filed in the database; no cut-off is given here.
# How the values were obtained:
# WI-38 = assay: Cytotoxicity against human WI38 cells after 96 hrs by MTT assay; assay type: functional, cell-based; conditions: WI-38, 96 h
# MCF7 = assay: Cytotoxicity against human MCF7 cells after 96 hrs by MTT assay; assay type: functional, cell-based; conditions: MCF7, 96 h
# HepG2 = assay: Cytotoxicity against human HepG2 cells after 96 hrs by MTT assay; assay type: functional, cell-based; conditions: HepG2, 96 h
# Vero = assay: Cytotoxicity against African green monkey Vero cells after 96 hrs by MTT assay; assay type: cell-based; conditions: Chlorocebus sabaeus
# [1] = Antioxidant activity assessed as ABTS free radical scavenging activity at 1 mg/mL by spectroscopic analysis; assay type: functional
# Procedure, shortened: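 ABTS radical cation generated by reacting ABTS with MnO2 (25 mg/mL) in phosphate buffer pH 7, then centrifuged and filtered. Absorbance read at 734 nm before and after adding test sample (1 mg/mL in MeOH/buffer 1:1). % inhibition = [A(control) − A(test)]/A(control) × 100. Ascorbic acid (2 mM) as positive control; solvent blank without ABTS.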
# [2] = Cytotoxicity against mouse EAC after 2 hrs by trypan blue staining based hemocytometer analysis; assay type: functional, Ehrlich; conditions: for IC50: ehrlich
# Procedure, shortened: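 Ehrlich ascites cells aspirated aseptically from the peritoneal cavity of a donor animal. Held in RPMI with 10% FBS at 37 °C, 5% CO2 for 2 h with compound at 25, 50 and 100 µg, final DMSO 0.1%. Dead cells counted by trypan blue staining on a hemocytometer; DMSO-only control viability exceeded 95%. 5-Fluorouracil as reference.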
# Nucleic Acid = assay: Protective activity against bleomycin-iron complex-induced DNA damage at 0.1 mg/ml after 1 hr; assay type: nucleic-acid assay
# Procedure, shortened: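 Final reaction mixture: DNA 0.2 mg/mL, bleomycin 0.05 mg/mL, FeCl3 0.025 mM, MgCl2 5 mM, KH2PO4/KOH pH 7.0 30 mM, and test sample 0.1 mg/mL (in MeOH) or ascorbic acid 0.24 mM. Incubated 1 h at 37 °C, stopped with EDTA. DNA damage measured by adding 1% TBA and 25% HCl, heating 15 min at 80 °C, then reading absorbance.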
Structure (SMILES),IC50 (WI-38),IC50 (MCF7),IC50 (HepG2),IC50 (Vero),inhibition [1],ED25 [2],ED100 [2],IC50 [2],Activity (Nucleic Acid),ED50 [2]
Cc1[nH]nc(NN=C(C#N)C#N)c1/N=N/c1c(C)n(C)n(-c2ccccc2)c1=O,197 µg/mL,221 µg/mL,183 µg/mL,209 µg/mL,17.2%,27.85 µg,64 µg,94.3 µg,–,–
O=C1O[C@H]([C@@H](O)CO)C(O)=C1O,–,–,–,–,92.3%,–,–,–,–,–
CCOC(=O)/C(C#N)=N/Nc1n[nH]c(C)c1/N=N/c1c(C)n(C)n(-c2ccccc2)c1=O,169 µg/mL,150 µg/mL,153 µg/mL,179 µg/mL,21.6%,22.53 µg,68.7 µg,94.9 µg and 49.8 µg,–,–
CC(=N)/C(C#N)=N\Nc1n[nH]c(C)c1/N=N/c1c(C)n(C)n(-c2ccccc2)c1=O,70.2 µg/mL,69 µg/mL,70.8 µg/mL,735 µg/mL,28.6%,1.3 µg,80 µg,97.5 µg and 60.1 µg,–,–
Cc1[nH]nc(N)c1/N=N/c1c(C)n(C)n(-c2ccccc2)c1=O,73.1 µg/mL,84.7 µg/mL,79.1 µg/mL,80.3 µg/mL,28.4%,1.71 µg,79.3 µg,97 µg and 58 µg,–,–
CC(=N)c1nnc2c(/N=N/c3c(C)n(C)n(-c4ccccc4)c3=O)c(C)nn2c1N,175 µg/mL,152 µg/mL,139 µg/mL,164 µg/mL,24.4%,14.38 µg,70.1 µg,95.5 µg and 55 µg,–,–
Cc1[nH]nc(N/N=C(\SC#N)C(=O)c2ccccc2)c1/N=N/c1c(C)n(C)n(-c2ccccc2)c1=O,92.8 µg/mL,101 µg/mL,95.3 µg/mL,96.8 µg/mL,17.6%,26.92 µg,65.2 µg,94.3 µg and 48.1 µg,Active,–
CCOC(=O)c1nnc2c(/N=N/c3c(C)n(C)n(-c4ccccc4)c3=O)c(C)nn2c1N,367 µg/mL,420 µg/mL,268 µg/mL,284 µg/mL,17.6%,28.02 µg,65.3 µg,94 µg and 47 µg,–,–
Cc1[nH]nc(N/N=C(/C#N)C(N)=C(C#N)C#N)c1/N=N/c1c(C)n(C)n(-c2ccccc2)c1=O,176 µg/mL,192 µg/mL,148 µg/mL,212 µg/mL,9.86%,64.48 µg,38 µg,–,–,–
Cc1nn2c(N)c(C#N)nnc2c1/N=N/c1c(C)n(C)n(-c2ccccc2)c1=O,377 µg/mL,452 µg/mL,254 µg/mL,301 µg/mL,15.9%,34.26 µg,62 µg,91.9 µg and 42.8 µg,–,–
Cc1[nH]nc(N/N=C(\C#N)c2nc3ccccc3s2)c1/N=N/c1c(C)n(C)n(-c2ccccc2)c1=O,169 µg/mL,164 µg/mL,179 µg/mL,181 µg/mL,19.3%,11.17 µg,70.8 µg,95 µg and 56.4 µg,–,–
CC(=O)C(=NNc1n[nH]c(C)c1/N=N/c1c(C)n(C)n(-c2ccccc2)c1=O)C(C)=O,189 µg/mL,214 µg/mL,174 µg/mL,199 µg/mL,25.8%,15.59 µg,70 µg,95 µg and 54.1 µg,–,–
CC(=O)c1nnc2c(/N=N/c3c(C)n(C)n(-c4ccccc4)c3=O)c(C)nn2c1C,40.3 µg/mL,30.6 µg/mL,39.3 µg/mL,33.1 µg/mL,27.5%,11.01 µg,73.9 µg,96.7 µg and 55.5 µg,–,–
Cc1[nH]nc(NN=C2C(=O)CCCC2=O)c1/N=N/c1c(C)n(C)n(-c2ccccc2)c1=O,19.8 µg/mL,29.9 µg/mL,16.2 µg/mL,24.8 µg/mL,40%,0.88 µg,80 µg,98.8 µg and 63.3 µg,Active,–
Cc1nn2c(N)c(-c3nc4ccccc4s3)nnc2c1/N=N/c1c(C)n(C)n(-c2ccccc2)c1=O,199 µg/mL,186 µg/mL,225 µg/mL,244 µg/mL,17.2%,26.63 µg,64 µg,93.8 µg and 49 µg,–,–
Cc1nn2c3c(nnc2c1/N=N/c1c(C)n(C)n(-c2ccccc2)c1=O)C(=O)CCC3,53 µg/mL,68.2 µg/mL,55.3 µg/mL,61.1 µg/mL,52.5%,0.67 µg,91.4 µg,99 µg and 80.2 µg,Active,–
Cc1nn2c(nnc3c(C)n[nH]c32)c1/N=N/c1c(C)n(C)n(-c2ccccc2)c1=O,311 µg/mL,411 µg/mL,210 µg/mL,276 µg/mL,16.1%,34.69 µg,61 µg,92.1 µg and 43 µg,–,–
Cc1nn2c(nnc3c(N)c(C#N)c(N)nc32)c1/N=N/c1c(C)n(C)n(-c2ccccc2)c1=O,303 µg/mL,419 µg/mL,203 µg/mL,220 µg/mL,8.28%,62.53 µg,40.6 µg,–,–,–
CC(=N)/C(C#N)=N\Nc1c(C)n(C)n(-c2ccccc2)c1=O,13.8 µg/mL,15.1 µg/mL,8.3 µg/mL,10 µg/mL,80.9%,0.46 µg,97.2 µg,100 µg,Active,–
Cc1[nH]nc(-n2nc(C(=O)c3ccccc3)sc2=N)c1/N=N/c1c(C)n(C)n(-c2ccccc2)c1=O,171 µg/mL,210 µg/mL,186 µg/mL,210 µg/mL,15.7%,39.36 µg,60.5 µg,90.7 µg,–,–
O=c1[nH]cc(F)c(=O)[nH]1 [FLUOROURACIL],4 µg/mL,2.5 µg/mL,9.1 µg/mL,6.4 µg/mL,–,32.26 µg,68 µg,97.3 µg,–,38.6 µg
CC1=NNC(=O)/C1=N/Nc1n[nH]c(C)c1/N=N/c1c(C)n(C)n(-c2ccccc2)c1=O,300 µg/mL,393 µg/mL,202 µg/mL,214 µg/mL,16.1%,26.63 µg,63.3 µg,93 µg and 45.5 µg,–,–
